Data from ChEMBL document CHEMBL1144785, “Antiplasmodial triterpenoids from Ekebergia capensis” (J Nat Prod, 2008).
Active and inactive are the calls of the source. The rule behind the calls is not given here.

Tests used:
Plasmodium falciparum [1] = assay: Antiplasmodial activity against chloroquine-resistant Plasmodium falciparum K1; type: functional, organism-based
How it was run: (§1)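 Synchronous cultures in RPMI 1640 with 10% human serum, 25 mM HEPES (pH 7.2), hypoxanthine and 2% hematocrit type O+ RBCs, under 5% CO2/5% O2/90% N2 at 37 °C. DMSO stocks were serially diluted 2-fold and added to infected RBCs at 0.5% parasitemia, then incubated 52 h. Ring forms on Giemsa smears were counted against controls. Single assay per concentration; IC50 by probit.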

Plasmodium falciparum [2] = assay: Antiplasmodial activity against chloroquine-susceptible Plasmodium falciparum FCR3; type: functional, organism-based; how it was run: as §1
Plasmodium berghei [3] = assay: Antimalarial activity in Plasmodium berghei NK65 infected ICR mice (Mus musculus) as reduced parasitemia at 100 mg/kg/day peroral dose for 4 days; type: functional; set-up: scale not given: the % may be the effect or the level left
How it was run: (§2)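 Peters 4-day suppressive test in 7-week-old outbred SPF male ICR mice, five per group. Mice infected i.p. with 10^5 P. berghei NK65-parasitized erythrocytes taken from donor mice. Compound dissolved in DMSO and diluted with distilled water (final DMSO below 0.2%). Given orally by metal catheter once daily for 4 days, first dose 2–4 h p.i.; controls received distilled water. Day-4 Giemsa tail-blood smears scored microscopically; suppression calculated against controls.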

Plasmodium berghei [4] = assay: Antimalarial activity in Plasmodium berghei NK65 infected ICR mice (Mus musculus) as reduced parasitemia at 250 mg/kg/day peroral dose for 4 days; type: functional; set-up: scale not given: the % may be the effect or the level left; conditions: route oral; how it was run: as §2
Plasmodium berghei [5] = assay: Antimalarial activity in […] NK65 infected ICR mice (Mus musculus) as reduced parasitemia at 500 mg/kg/day peroral dose after 4 days; type: functional; set-up: scale not given: the % may be the effect or the level left; conditions: route oral
How it was run: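 Male ICR mice, 7 weeks old, were infected ip with 10^5 P. berghei NK65-parasitized erythrocytes from donor mice, five per group. Dosing began 2–4 h p.i., given orally by metal catheter once daily for 4 days. Compound was in DMSO diluted with distilled water (final DMSO <0.2%); controls got water. On day 4, tail-vein Giemsa smears gave parasitemia; suppression was calculated versus control.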

Question: For `CC(=O)OC[C@](C)(O)[C@@H](CC/C(C)=C/CC/C(C)=C/CC/C=C(\C)CC/C=C(\C)CC[C@@H](O)C(C)(C)O)OC(C)=O`, which IC50 (Plasmodium falciparum [1]) is on record?
Answer: 97 µM

Question: What about the IC50 (Plasmodium falciparum [2]) of the same compound?
Answer: 113 µM

Question: Which IC50 (Plasmodium falciparum [2]) does the source give for `C/C(=C\CC/C=C(\C)CC[C@@H](O)[C@]1(C)CC[C@H](C(C)(C)O)O1)CC[C@@H](O)[C@]1(C)CC[C@H](C(C)(C)O)O1` [EKEBERIN D4] here?
Answer: 40 µM

Question: `C/C(=C\CC/C=C(\C)CC/C=C(\C)CC[C@@H](O)C(C)(C)O)CC/C=C(\C)CC[C@@H](O)C(C)(C)O` was tested. Which IC50 (Plasmodium falciparum [1]) did it give?
Answer: 59 µM

Question: And the Activity (Plasmodium berghei [3]; route oral)?
Answer: 26.5%

Question: And the Activity (Plasmodium berghei [4])?
Answer: 26.5%

Question: And the Activity (Plasmodium berghei [5])?
Answer: 20.5%

Question: What about the IC50 (Plasmodium falciparum [2]) of the same compound?
Answer: 55 µM

Question: Which IC50 (Plasmodium falciparum [1]) does the source give for `C/C(=C\CC/C=C(\C)CC/C=C(\C)CC[C@@H](O)[C@@](C)(O)CO)CC/C=C(\C)CC[C@@H](O)C(C)(C)O` here?
Answer: 7 µM

Question: What about the Activity (Plasmodium berghei [3]) of the same compound?
Answer: inactive

Question: What about the Activity (Plasmodium berghei [4]) of the same compound?
Answer: 41.2%

Question: What about the Activity (Plasmodium berghei [5]) of the same compound?
Answer: 52.9%

Question: What about the IC50 (Plasmodium falciparum [2]) of the same compound?
Answer: 18 µM

Question: Which IC50 (Plasmodium falciparum [2]) does the source give for `CC1(C)C(=O)C=C[C@]2(C)[C@H]3CC[C@@]4(C)[C@H](c5ccco5)OC(=O)[C@H]5O[C@]54[C@]3(C)C(=O)C[C@@H]12` here?
Answer: 6 µM

Question: Which IC50 (Plasmodium falciparum [1]) does the source give for `CC(=O)OC[C@](C)(O)[C@H](O)CC/C(C)=C/CC/C(C)=C/CC/C=C(\C)CC/C=C(\C)CC[C@@H](O)C(C)(C)O` [EKEBERIN D5] here?
Answer: 137 µM

Question: What about the IC50 (Plasmodium falciparum [2]) of the same compound?
Answer: 55 µM
